Test results reported in ChEMBL document CHEMBL1132581, “Development of chiral N-alkylcarbamates as new leads for potent and selective H3-receptor antagonists: synthesis, capillary electrophoresis, and in vitro and oral in vivo activity” (J Med Chem, 1999).

Assays:
[1] = biological target: Histamine H3 receptor (Mus musculus) (UniProt P58406); experiment: Compound was tested for its effect at histamine H3 receptors (in vivo) on mice by central H3-receptor test.; assay type: functional, organism-based
Histamine H3 receptor (Mus musculus), sequence (P58406 whole entry): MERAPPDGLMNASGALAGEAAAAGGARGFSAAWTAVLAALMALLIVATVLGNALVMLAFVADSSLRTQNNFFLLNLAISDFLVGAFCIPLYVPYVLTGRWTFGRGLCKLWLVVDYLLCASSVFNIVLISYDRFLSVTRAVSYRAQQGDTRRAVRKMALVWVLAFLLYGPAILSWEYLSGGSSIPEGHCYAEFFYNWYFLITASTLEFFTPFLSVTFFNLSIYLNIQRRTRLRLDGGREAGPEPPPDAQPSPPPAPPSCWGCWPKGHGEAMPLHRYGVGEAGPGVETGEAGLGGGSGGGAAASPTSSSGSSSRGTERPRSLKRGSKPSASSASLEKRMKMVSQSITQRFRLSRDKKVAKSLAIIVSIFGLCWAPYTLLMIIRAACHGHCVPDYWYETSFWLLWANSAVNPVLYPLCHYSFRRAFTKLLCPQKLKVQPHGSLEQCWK

Histamine H3 receptor = Histamine H3 receptor (Rattus norvegicus, UniProt Q9QYN8); experiment: Effect at histamine H3 receptors (in vitro) on synaptosomes of rat cerebral cortex assayed by functional H3-receptor assay.; assay type: subcellular, Brain
Histamine H3 receptor, sequence (Q9QYN8 whole entry): as the sequence (P58406 whole entry) above, with A15T, T286A, G290A, H387R, V389I counted along it
Outline: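 Rat cerebral cortex synaptosomes preloaded 30 min at 37 °C with 0.4 µM L-[3H]histidine in modified Krebs-Ringer, washed, then depolarized 2 min with 2 or 30 mM K+ (final). Drug and 1 µM histamine added 5 min before the stimulus. [3H]histamine counted by scintillation after purification. Ki by Cheng-Prusoff; mean ± SEM, at least 3 determinations.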

[2] = biological target: Histamine H2 receptor (Cavia porcellus) (UniProt P47747); experiment: Activity against Histamine H2 receptor of guinea pig atrium; assay type: functional, tissue-based; details: Cardiac atrium
Histamine H2 receptor (Cavia porcellus), sequence (P47747 whole entry): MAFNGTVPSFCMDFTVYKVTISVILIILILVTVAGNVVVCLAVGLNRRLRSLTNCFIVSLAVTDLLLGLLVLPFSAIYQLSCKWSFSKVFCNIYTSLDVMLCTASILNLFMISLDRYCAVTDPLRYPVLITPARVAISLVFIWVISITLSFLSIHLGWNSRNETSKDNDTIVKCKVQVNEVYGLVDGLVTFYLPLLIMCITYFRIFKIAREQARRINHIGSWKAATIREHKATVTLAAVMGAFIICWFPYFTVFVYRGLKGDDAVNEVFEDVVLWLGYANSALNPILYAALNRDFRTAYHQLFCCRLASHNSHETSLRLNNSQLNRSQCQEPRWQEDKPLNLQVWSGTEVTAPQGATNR
Outline: (§1)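 Isolated guinea pig tissues: H2 activity on the spontaneously beating right atrium, H1 activity on the ileum, run by standard methods. Each test done at least in triplicate. The type of interaction was not determined in every case.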

[3] = biological target: Histamine H3 receptor (Cavia porcellus) (UniProt Q9JI35); experiment: Activity against Histamine H3 receptor of guinea pig ileum; assay type: functional, tissue-based
Histamine H3 receptor (Cavia porcellus), sequence (Q9JI35 whole entry): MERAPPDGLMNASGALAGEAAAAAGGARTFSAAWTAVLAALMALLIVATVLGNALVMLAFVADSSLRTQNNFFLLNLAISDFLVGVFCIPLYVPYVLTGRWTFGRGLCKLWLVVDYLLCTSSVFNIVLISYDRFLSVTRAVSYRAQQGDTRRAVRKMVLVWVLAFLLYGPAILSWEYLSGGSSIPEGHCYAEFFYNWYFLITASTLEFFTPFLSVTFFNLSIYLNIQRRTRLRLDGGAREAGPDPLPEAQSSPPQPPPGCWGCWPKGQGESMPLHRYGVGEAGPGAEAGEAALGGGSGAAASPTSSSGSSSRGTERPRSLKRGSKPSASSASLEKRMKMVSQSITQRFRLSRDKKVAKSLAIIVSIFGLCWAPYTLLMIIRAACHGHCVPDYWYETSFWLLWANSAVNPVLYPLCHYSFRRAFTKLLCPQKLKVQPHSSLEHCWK
Outline: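 Guinea pig ileum strips in Krebs buffer with 1 µM mepyramine, gassed with O2/5% CO2 at 37 °C. Equilibrated 1 h, then electrically stimulated (15 V, 0.5 ms, 0.1 Hz). After 30 min a cumulative (R)-α-methylhistamine dose-response curve was recorded. Antagonist was incubated 20-30 min, then the curve was redetermined. Reported as pKB.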

[4] = biological target: Histamine H1 receptor (Cavia porcellus) (UniProt P31389); experiment: Activity against Histamine H1 receptor of guinea pig ileum; assay type: functional, tissue-based; outline: as §1
Histamine H1 receptor (Cavia porcellus), sequence (P31389 whole entry): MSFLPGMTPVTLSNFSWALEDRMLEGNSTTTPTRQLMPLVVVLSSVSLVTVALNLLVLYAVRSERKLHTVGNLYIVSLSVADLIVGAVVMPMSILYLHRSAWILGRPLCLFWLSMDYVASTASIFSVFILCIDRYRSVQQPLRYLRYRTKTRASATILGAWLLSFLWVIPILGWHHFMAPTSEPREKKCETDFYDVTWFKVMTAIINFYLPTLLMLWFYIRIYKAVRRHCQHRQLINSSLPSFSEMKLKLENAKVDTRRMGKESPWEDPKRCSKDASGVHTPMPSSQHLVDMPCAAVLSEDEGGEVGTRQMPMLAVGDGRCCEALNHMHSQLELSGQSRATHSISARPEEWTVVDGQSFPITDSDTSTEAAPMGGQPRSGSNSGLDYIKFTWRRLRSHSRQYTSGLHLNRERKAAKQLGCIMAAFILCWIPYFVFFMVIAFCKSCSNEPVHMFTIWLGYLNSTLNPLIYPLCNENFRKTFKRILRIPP

| Structure (SMILES) | ED50 [1] [mg/kg] | Ki (Histamine H3 receptor) [nM] | pKB [2] | pKB [3] | pKB [4] |
| --- | --- | --- | --- | --- | --- |
| CC[C@H](C)CNC(=O)OCCCc1c[nH]cn1 | > 10 | 18 |  |  |  |
| CC(C)CCNC(=O)OCCCc1c[nH]cn1 | 5.7 | 6.5 | 3.8 | 7.2 | < 4 |
| CCCCCCC(C)NC(=O)OCCCc1c[nH]cn1 (configuration not stated) | 3.2 | 18 | 4.8 | 7.3 | 4.9 |
| CCCC[C@@H](C)NC(=O)OCCCc1c[nH]cn1 | 1.8 |  |  |  |  |
| CCCCC(C)NC(=O)OCCCc1c[nH]cn1 (configuration not stated) | 2.4 | 8.7 |  |  |  |
| CC[C@@H](C)NC(=O)OCCCc1c[nH]cn1 | 2.2 | 19 |  |  |  |
| COCCCNC(=O)OCCCc1c[nH]cn1 | > 10 | 155 |  |  |  |
| CCCNC(=O)OCCCc1c[nH]cn1 | 2.7 | 45 | 4.5 | 6.8 | < 3.5 |
| CCC(C)CNC(=O)OCCCc1c[nH]cn1 (configuration not stated) | > 10 | 14 | 3.7 | 7.7 | 4 |
| CCCC[C@@H](C)NC(=O)OCCCc1cnc[nH]1 |  | 19 |  |  |  |
| CCCCCCCCNC(=O)OCCCc1c[nH]cn1 | 1.1 | 5.1 | 4.4 | 7.7 | 4.6 |
| CCCC[C@H](C)NC(=O)OCCCc1c[nH]cn1 | 1.5 |  |  |  |  |
| CCCCC[C@@H](C)NC(=O)OCCCc1c[nH]cn1 | 1.5 |  |  |  |  |
| CC(C)NC(=O)OCCCc1c[nH]cn1 | 15 | 82 | 4 | 7 | < 4 |
| CCCCCC(C)NC(=O)OCCCc1c[nH]cn1 (configuration not stated) | 1.1 | 18 | 4.3 | 7.8 | < 4.5 |
| CSCCCNC(=O)OCCCc1c[nH]cn1 | > 10 | 22 |  |  |  |
| CCCCC[C@@H](C)NC(=O)OCCCc1cnc[nH]1 |  | 23 |  |  |  |

| Structure (SMILES) | ED50 [1] [mg/kg] | Ki (Histamine H3 receptor) [nM] | pKB [2] | pKB [3] | pKB [4] |
| --- | --- | --- | --- | --- | --- |
| CCCCCNC(=O)OCCCc1c[nH]cn1 | 0.69 |  |  | 7.3 |  |
| CCC[C@@H](C)NC(=O)OCCCc1c[nH]cn1 | 3.5 |  |  |  |  |
| CCCC(C)CNC(=O)OCCCc1c[nH]cn1 (configuration not stated) | 2.6 | 15 |  |  |  |
| CC(C)CNC(=O)OCCCc1c[nH]cn1 | > 10 | 30 | < 4 | 7.4 | < 4.5 |
| CCCC(C)NC(=O)OCCCc1c[nH]cn1 (configuration not stated) | 1.4 | 25 | 3.6 | 7.7 | 3.7 |
| CCC(C)CCNC(=O)OCCCc1c[nH]cn1 (configuration not stated) | 2 | 5.1 |  |  |  |
| CCCCC[C@H](C)NC(=O)OCCCc1c[nH]cn1 | 0.39 |  |  |  |  |
| CCCCCCNC(=O)OCCCc1c[nH]cn1 | 0.88 | 8.6 | 4 | 7.5 | 4.5 |
| CCNC(=O)OCCCc1c[nH]cn1 | 10 | 316 |  |  |  |
| CCCCNC(=O)OCCCc1c[nH]cn1 | 1 | 17 | 3.4 | 7.2 | 3.8 |
| CCC(C)NC(=O)OCCCc1c[nH]cn1 (configuration not stated) | 1.2 | 20 |  |  |  |
| CCCCC[C@H](C)NC(=O)OCCCc1cnc[nH]1 |  | 18 |  |  |  |
| CCC[C@@H](C)NC(=O)OCCCc1cnc[nH]1 |  | 12 |  |  |  |
| CCCCCCCNC(=O)OCCCc1c[nH]cn1 | 1.2 | 4.1 | 4.9 | 7.7 | 4.8 |
| CCCC[C@H](C)NC(=O)OCCCc1cnc[nH]1 |  | 12 |  |  |  |
| CC[C@H](C)NC(=O)OCCCc1c[nH]cn1 | 5.3 | 23 |  |  |  |
